Bioassay records (PubChem BioAssay)
This is a sample that favours compounds with a hit; in the whole collection about 4.2% have one here.
TMEM16A inh: TMEM16A chloride channel inhibitors, primary screen, cell-based, HTS | Anoctamin-1 (Mus musculus), Q8BHY3 | HEK293 TMEM16A/YFP iodide influx fluorescence, ionomycin | normalized B-score (activity score, 25-100; higher = stronger inhibition) at 10 µM | hit rate 1.2% among 310,000 | AID 588511, 2011;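 active = ratio plate-corrected score three or more library SD toward inhibition, starting fluorescence score within five deviations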;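 note: score derived from kinetic fluorescence span divided by baseline fluorescence per well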
XBP1 UPR activ: activators of adaptive XBP1 UPR arm, primary screen, cell-based, CHO-XBP1 luciferase reporter, luminescence, uHTS | IRE1-XBP1 UPR activation; percent of tunicamycin response, DMSO as zero | activation, % at 20 µM | AID 463104, 2010 | hit rate 0.33% among 330,000;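 active = versus positive control, 20 µM dose yields 30% or more activation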;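 note: 100% = tunicamycin at 10 µg/mL and 0% = DMSO only wells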
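Signal: luciferase luminescence; Assay system: CHO-XBP1 luciferase reporter cells; Amount: one thousand reporter cells per well; Dosing: 20 µM single concentration, DMSO 1%; Benchmarks: high control tunicamycin 10 µg/mL final, low control DMSO vehicle only; Schedule: 6 h compound exposure at 37 °C, 5% CO2; Evaluation: percent activation relative to tunicamycin reference.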
TMEM16A act: TMEM16A chloride channel activators or potentiators, primary screen, cell-based, HTS | Anoctamin-1 (Mus musculus), Q8BHY3 | HEK293 TMEM16A/YFP-H148Q/I152L, iodide quench fluorescence; stronger effect = lower value | B-score at 10 µM | hit rate 0.3% among 340,000 | AID 623877, 2012;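 active = fluorescence-ratio B-score plate-corrected deviation score at least 3 library SD below zero, with starting fluorescence score within 5 deviations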;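 note: channel opened by trigger with iodide after compound preincubation; score built on the fluorescence ratio of max minus min over baseline; more negative score means more quench and so TMEM16A activation or potentiation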
CHOP inhibitor: inhibitors of CHOP promoter induction, primary screen, cell-based, unfolded protein response, luciferase reporter; CHO-K1 CHOP-promoter luciferase, tunicamycin-induced, 15-18 h; inhibition, % at 10 µM; hit rate 3.8% among 220,000; AID 2732, 2010;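 active = compounds that reduced the stress-induced luciferase reporter signal by more than about 70% of percent inhibition, limit read from the data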;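 note: 0% = tunicamycin plus vehicle and 100% = wells without tunicamycin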
Lipid droplet: inhibitors of hepatocyte lipid droplet formation, primary screen, imaging, high-throughput imaging, BODIPY stain; AML12 mouse hepatocytes, oleate lipid droplets; inhibition, % at 6.5 µM; hit rate 0.4% among 240,000; AID 1656, 2009;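 active = lipid droplet intensity inhibited by at least 50%, with more than 500 cells counted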
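Assay system: AML12 hepatocytes (mouse); Probe or stimulus: oleic acid at 100 µM to induce lipid droplet formation; Dosing: compound at 6.5 µM only; Schedule: compound with oleate, overnight; Detection: fluorescence imaging, 20x objective, two fields per well; Measure: % inhibition of lipid droplet signal.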
UPR CHOP act: activators of apoptotic CHOP UPR arm, primary screen, cell-based, CHO-CHOP luciferase reporter, luminescence, uHTS; activation, % at 10 µM; UPR activation; percent of tunicamycin response over DMSO baseline; hit rate 0.34% among 330,000; AID 449763, 2010;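 active = at 10 µM dose, activation of 40% or more, normalized to positive control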;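 note: 100% = tunicamycin at 10 µg/mL and 0% = DMSO alone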
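measured by = luciferase luminescence | assay system = CHO-CHOP cells, stable luciferase reporter of PERK-eIF2a-CHOP signalling | amount = 500 reporter cells seeded per well | timing = 6 h compound exposure at 37 °C after overnight seeding | controls = positive tunicamycin 10 µg/mL, negative DMSO alone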
TMEM16A reconf: TMEM16A chloride channel inhibitors, confirmation, cell-based, re-confirmation; shares compounds with TMEM16A inh; HEK293 TMEM16A/YFP-H148Q, iodide quench fluorescence; ionomycin added to raise cell calcium; inhibition, % at 10 µM; hit rate 39% among 2,300;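 active = mean duplicate percent inhibition, scaled so buffer wells are 0 and the reference blocker 100, over three buffer SD above buffer mean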
TMEM16A Ca cntr: calcium mobilization in TMEM16A/YFP HEK293 cells, confirmation, counter-screen for TMEM16A inhibitor project; shares compounds with TMEM16A inh; Fluo4 calcium mobilization; calcium response (% of ionomycin), % at 10 µM; hit rate 2% among 2,300;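 active = duplicate-averaged calcium signal over 20% of the ionomycin maximum, relative to buffer baseline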;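 note: each well's signal is peak minus trough fluorescence divided by its pre-addition baseline; 0% = buffer wells and 100% = ionomycin wells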
Parental YFP cnt: iodide YFP quench changes in parental YFP-HEK293, counter-screen for TMEM16A inhibitor project, cell-based; 2,300 tested, under 10 active; shares compounds with TMEM16A inh; ionomycin; AID 652233, 2013; YFP ratio F(max-min)/F0 at 10 µM;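 active = yellow fluorescent protein signal ratio exceeding the buffer control mean by over 5 SD of those controls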;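 note: ratio is mean of duplicate wells from kinetic YFP trace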
ClC-1 rat inh: ClC-1 chloride channel inhibition, selectivity assay for TMEM16A inhibitor project, cell-based, voltage-dependent ClC-1; AID 652236, 2013; ratio percent, % at 10 µM; 2,300 tested, under 10 active; CHO ClC-1-YFP, iodide influx fluorescence quench; iodide control reads 0, buffer control 100; shares compounds with TMEM16A inh;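 active = duplicate-mean ratio percent above the mean of iodide-only control wells, which defines zero, plus 5 of their SD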;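 note: higher percent means stronger block of ClC-1 iodide influx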
An asterisk follows results filed as active; ! = repeats disagree.

Screening CCOC(=O)c1ccc(Oc2cn[nH]c2-c2ccc(O)cc2O)cc1 returned TMEM16A inh 25*, XBP1 UPR activ 0.2, TMEM16A act inactive, CHOP inhibitor 24.7, Lipid droplet -19.6, UPR CHOP act -1.7, TMEM16A reconf 43.0%*, TMEM16A Ca cntr inactive, Parental YFP cnt -1.02 and ClC-1 rat inh -15.0.
`Cc1c(C(=O)NCCCN2CCOCC2)oc2ccc(S(=O)(=O)N3CCOCC3)cc12` gave TMEM16A inh inactive, XBP1 UPR activ -0.2, TMEM16A act inactive, CHOP inhibitor 16.5, Lipid droplet 3.2 and UPR CHOP act 2.4.
For CCCC1CC(C)(c2csc(Nc3ccc(OCC)cc3)n2)OC1=O (stereo not given) the results were TMEM16A inh 100*, XBP1 UPR activ 0.8, TMEM16A act inactive, CHOP inhibitor 56.5, Lipid droplet -36.6, UPR CHOP act 4.5, TMEM16A reconf 31.0%*, TMEM16A Ca cntr inactive, Parental YFP cnt -0.955 and ClC-1 rat inh -20.0.
O=C(Oc1ccc2ccccc2c1Cl)N1CCCCCC1 was read as TMEM16A inh 25*, XBP1 UPR activ 0.9, TMEM16A act inactive, CHOP inhibitor -2.4, Lipid droplet -52.9, UPR CHOP act 3.7, TMEM16A reconf inactive, TMEM16A Ca cntr inactive, Parental YFP cnt -0.756 and ClC-1 rat inh -14.0.
For O=c1[nH]c(/C(Cl)=C/c2cccc(F)c2)nc2cc(C(F)(F)F)ccc12 the results were TMEM16A inh inactive, XBP1 UPR activ 3.5, TMEM16A act inactive, CHOP inhibitor 69.6, Lipid droplet -43.8 and UPR CHOP act 6.0.
COc1ccc(C)cc1N(CC(=O)O)S(=O)(=O)c1ccc(C)cc1 was read as TMEM16A inh inactive, XBP1 UPR activ -1.0, TMEM16A act inactive, CHOP inhibitor 9.8, Lipid droplet -2.9, UPR CHOP act -1.2, TMEM16A reconf inactive, TMEM16A Ca cntr inactive, Parental YFP cnt -0.632 and ClC-1 rat inh -5.5.
Screening O=C(Oc1ccccc1)c1ccccc1OS(=O)(=O)c1ccccc1 returned TMEM16A inh 100*, XBP1 UPR activ -0.3, TMEM16A act inactive, CHOP inhibitor 13.8, Lipid droplet -14.1, UPR CHOP act -2.4, TMEM16A reconf inactive, TMEM16A Ca cntr inactive, Parental YFP cnt -1.43 and ClC-1 rat inh -2.5.
For N#Cc1c(NC(=O)CN2CCN(C(=O)c3ccco3)CC2)sc2c1CCCCC2 the results were TMEM16A inh 25*, XBP1 UPR activ -5.7, TMEM16A act inactive, CHOP inhibitor 14.7, UPR CHOP act -1.7, TMEM16A reconf inactive, TMEM16A Ca cntr inactive, Parental YFP cnt -1.17 and ClC-1 rat inh -18.0.
Screening Nc1ccc(Oc2ccc3c(c2)C(=O)N(CC2CCCO2)C3=O)cc1 (stereo not given) returned TMEM16A inh inactive, XBP1 UPR activ -1.2, TMEM16A act inactive, CHOP inhibitor 28.8, Lipid droplet 2.0 and UPR CHOP act 2.7.
Screening Cc1nn(C(=O)c2cccnc2)c(C)c1Sc1ccccc1 returned TMEM16A inh inactive, XBP1 UPR activ -0.9, TMEM16A act inactive, CHOP inhibitor 68.5, Lipid droplet -14.0 and UPR CHOP act -1.4.
`CCOC(=O)c1ccccc1NC1c2ccccc2C(=O)N1c1cc(C)ccn1` (stereo not given) gave TMEM16A inh 100*, XBP1 UPR activ 0.2, TMEM16A act inactive, CHOP inhibitor 64.2, UPR CHOP act 0.5, TMEM16A reconf inactive, TMEM16A Ca cntr inactive, Parental YFP cnt -0.978 and ClC-1 rat inh -0.5.
`CCOC(=O)CN1CCC(c2cc(-c3ccc(Cl)cc3)n[nH]2)CC1` gave TMEM16A inh inactive, XBP1 UPR activ 1.4, TMEM16A act inactive, Lipid droplet -9.7 and UPR CHOP act 1.3.
Screening O=c1c2ccccc2nnn1Cc1ccc(Br)cc1 returned TMEM16A inh inactive, XBP1 UPR activ 3.9, TMEM16A act inactive, CHOP inhibitor 45.8, Lipid droplet 4.0 and UPR CHOP act 1.2.
`CC1=CC(C)(C)N(S(=O)(=O)c2ccc(C)cc2)c2ccccc21` gave TMEM16A inh 100*, XBP1 UPR activ 10.1, TMEM16A act inactive, Lipid droplet -7.4, UPR CHOP act -1.7, TMEM16A reconf inactive, TMEM16A Ca cntr inactive, Parental YFP cnt -0.935 and ClC-1 rat inh -15.5.
`COc1ccc(-c2ccc3c(c2)S(=O)(=O)c2cccc(C(=O)NC[C@@H]4CCCO4)c2C3=O)cc1OC` gave XBP1 UPR activ 0.2, TMEM16A act inactive and UPR CHOP act 1.3.
`C/C(=N\NC(=O)c1ccco1)c1cc(Cl)sc1Cl` gave TMEM16A inh inactive, XBP1 UPR activ 1.3, TMEM16A act inactive, Lipid droplet -12.0 and UPR CHOP act 6.6.
COc1ccc(/C=N/NC(=O)c2cccc(S(=O)(=O)N3CCCC3)c2)cc1O was read as XBP1 UPR activ -0.8, TMEM16A act inactive and UPR CHOP act -0.1.
CCN(CC)C(CNC(=O)CSc1nnnn1-c1c(C)cccc1C)c1ccco1 (stereo not given) was read as XBP1 UPR activ -0.4, TMEM16A act inactive and UPR CHOP act -1.0.
CC(=C/c1ccccc1)/C=N/Nc1nc(N2CCCCC2)nc(N2CCCCC2)n1 was read as TMEM16A inh inactive, XBP1 UPR activ 5.8, TMEM16A act inactive, CHOP inhibitor 50.4, Lipid droplet 9.7 and UPR CHOP act 4.7.
